The target of one assay is T1, Angiotensin II receptor (Rattus norvegicus, UniProt P29089+P25095+P35351).
T1 sequence (P29089 whole entry): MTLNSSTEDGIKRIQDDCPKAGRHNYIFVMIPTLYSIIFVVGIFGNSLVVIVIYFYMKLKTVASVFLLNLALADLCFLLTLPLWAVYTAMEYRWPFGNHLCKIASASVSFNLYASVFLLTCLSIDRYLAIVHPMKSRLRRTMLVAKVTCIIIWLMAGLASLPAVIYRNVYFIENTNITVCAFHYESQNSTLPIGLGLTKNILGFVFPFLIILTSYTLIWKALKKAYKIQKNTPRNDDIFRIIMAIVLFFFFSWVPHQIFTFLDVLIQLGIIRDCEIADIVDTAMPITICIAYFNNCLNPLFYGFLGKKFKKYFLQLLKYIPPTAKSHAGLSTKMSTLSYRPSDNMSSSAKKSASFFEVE
T1 sequence (P25095 whole entry): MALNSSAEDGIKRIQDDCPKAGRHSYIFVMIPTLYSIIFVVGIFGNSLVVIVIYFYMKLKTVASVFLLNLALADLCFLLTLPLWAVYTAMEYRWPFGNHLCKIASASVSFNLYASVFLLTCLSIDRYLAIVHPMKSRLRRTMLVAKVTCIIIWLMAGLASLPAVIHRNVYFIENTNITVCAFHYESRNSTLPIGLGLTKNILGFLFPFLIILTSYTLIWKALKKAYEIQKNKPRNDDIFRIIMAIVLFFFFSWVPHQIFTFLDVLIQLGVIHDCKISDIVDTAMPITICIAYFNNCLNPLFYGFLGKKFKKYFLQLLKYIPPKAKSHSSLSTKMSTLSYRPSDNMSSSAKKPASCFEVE
T1 sequence (P35351 whole entry): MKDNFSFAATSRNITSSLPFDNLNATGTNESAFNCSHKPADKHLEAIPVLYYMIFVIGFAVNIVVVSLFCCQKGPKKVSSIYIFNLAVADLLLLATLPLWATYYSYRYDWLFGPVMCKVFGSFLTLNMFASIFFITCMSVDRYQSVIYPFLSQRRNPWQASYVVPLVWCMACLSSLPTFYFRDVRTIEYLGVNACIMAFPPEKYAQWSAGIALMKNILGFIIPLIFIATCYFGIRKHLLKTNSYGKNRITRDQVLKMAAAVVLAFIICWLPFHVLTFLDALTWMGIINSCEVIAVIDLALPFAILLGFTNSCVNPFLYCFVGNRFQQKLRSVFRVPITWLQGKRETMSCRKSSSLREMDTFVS
Put plainly: In vitro antagonist activity (ANG II like) expressed as percent activity relative to ANG II in rabbit aorta strip assay. It counts as functional, tissue-based.

In assay [1] the target is T2, Angiotensin II receptor (Rattus norvegicus) (UniProt P29089+P25095+P35351). Briefly: In vitro agonist activity relative to angiotensin II measured in rabbit aorta strip assay. It is filed as functional, tissue-based.
In assay [2] the target is T2, Angiotensin II receptor (Rattus norvegicus). Put plainly: In vivo antagonist activity (ANG II like) expressed by blood pressure increase (mHg) produced by […] iv injection of compound in rats. It counts as functional, organism-based. The essentials: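 Rat blood pressure assay after Regoli et al.; residual ANG II-like activity read as mmHg rise in blood pressure following a one microgram intravenous bolus of compound; n = 5.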

Numbered stars: 1 amine (or outer) side, 2 acyl side, 3 side chain; on linkers, the order of the positions; unused ones are H or OH. Square brackets hold non-standard residues; d marks the D form. Peptide text beside a SMILES is read from it. X2 = O=C([C@H]1C[S+]([O-])CN1[*:1])[*:2]; Thz(5,5-Me2) = CC1(C)SCN[C@@H]1C(=O)O; Pen = CC(C)(S)[C@H](N)C(=O)O; NMeA = CN[C@@H](C)C(=O)O; Ac5c = NC1(C(=O)O)CCCC1; Aib = CC(C)(N)C(=O)O; Sar = CNCC(=O)O

Take `CNCC(=O)N[C@@H](CCCN=C(N)N)C(=O)N[C@H](C(=O)N[C@@H](Cc1ccc(O)cc1)C(=O)N1CSC(C)(C)[C@H]1C(=O)N[C@@H](Cc1c[nH]cn1)C(=O)N1CCC[C@H]1C(=O)N[C@H](Cc1ccccc1)C(=O)O)C(C)C`: the pA2 at Angiotensin II receptor came to 7.5.

In turn, `CC[C@H](C)[C@H](NC(=O)[C@H](Cc1ccc(O)cc1)NC(=O)[C@@H](NC(=O)[C@H](CCCN=C(N)N)NC(=O)CNC)C(C)C)C(=O)N[C@@H](Cc1c[nH]cn1)C(=O)N1CCC[C@H]1C(=O)N[C@H](Cc1ccccc1)C(=O)O` gave an Activity in assay [1] of 0%. The compound further gave a pA2 at Angiotensin II receptor of 9. In addition, in assay [2], the ID50 (ng min-1 rat-1) stood at 12.5.

As for `CC[C@H](C)[C@H](NC(=O)[C@@H]1CSCN1C(=O)[C@H](Cc1c[nH]cn1)NC(=O)[C@@H](NC(=O)[C@H](Cc1ccc(O)cc1)NC(=O)[C@@H](NC(=O)[C@H](CCCN=C(N)N)NC(=O)CNC)C(C)C)[C@@H](C)CC)C(=O)O`, the pA2 at Angiotensin II receptor worked out at 9.7.

For `CC[C@H](C)[C@H](NC(=O)[C@H]1N(C(=O)[C@H](Cc2c[nH]cn2)NC(=O)[C@@H](NC(=O)[C@H](Cc2ccc(O)cc2)NC(=O)[C@@H](NC(=O)[C@H](CCCN=C(N)N)NC(=O)CNC)C(C)C)[C@@H](C)CC)CSC1(C)C)C(=O)O`, the pA2 on Angiotensin II receptor is 7.5.

Regarding `CC[C@H](C)[C@H](NC(=O)[C@@H]1CCCN1C(=O)[C@H](Cc1c[nH]cn1)NC(=O)[C@H]1N(C(=O)[C@H](Cc2ccc(O)cc2)NC(=O)[C@@H](NC(=O)[C@H](CCCN=C(N)N)NC(=O)CNC)C(C)C)CSC1(C)C)C(=O)O`, the pA2 at Angiotensin II receptor is listed as 9.

As to `CC[C@H](C)[C@H](NC(=O)[C@@H]1CCCN1C(=O)[C@H](Cc1c[nH]cn1)NC(=O)[C@](C)(Cc1ccc(O)cc1)NC(=O)[C@H](Cc1ccc(O)cc1)NC(=O)[C@@H](NC(=O)[C@H](CCCN=C(N)N)NC(=O)CNC)C(C)C)C(=O)O`, the Activity in assay [1] turned out to be 0%. At Angiotensin II receptor, the pA2 is recorded as 8.25. The compound further showed an ID50 (ng min-1 rat-1) in assay [2] of 100.

In turn, `CC[C@H](C)[C@H](NC(=O)[C@H](Cc1ccc(O)cc1)NC(=O)[C@@H](NC(=O)[C@H](CCCN=C(N)N)NC(=O)CNC)C(C)C)C(=O)N[C@@H](Cc1c[nH]cn1)C(=O)N1CCC[C@H]1C(=O)NC(C)(C)C(=O)O` showed a pA2 on Angiotensin II receptor of 8.7.

For the compound `CC[C@H](C)[C@H](NC(=O)[C@@H]1CCCN1C(=O)[C@H](Cc1c[nH]cn1)NC(=O)[C@H](Cc1ccc(O)cc1)NC(=O)[C@H](Cc1ccc(O)cc1)NC(=O)[C@@H](NC(=O)[C@H](CCCN=C(N)N)NC(=O)CNC)C(C)C)C(=O)O`, at Angiotensin II receptor, the pA2 is on record as 9.6.

For the compound `CC[C@H](C)[C@H](NC(=O)[C@@H]1CCCN1C(=O)[C@H](Cc1c[nH]cn1)NC(=O)[C@H]([C@@H](C)CC)N(C)C(=O)[C@H](Cc1ccc(O)cc1)NC(=O)[C@@H](NC(=O)[C@H](CCCN=C(N)N)NC(=O)CNC)C(C)C)C(=O)O`, the Activity in assay [1] turned out to be 0%. The compound further displayed a pA2 at Angiotensin II receptor of 7.64.

The compound `CC[C@@H](C)[C@@H](NC(=O)[C@H](Cc1ccc(O)cc1)NC(=O)[C@@H](NC(=O)[C@H](CCCN=C(N)N)NC(=O)CNC)C(C)C)C(=O)N[C@@H](Cc1c[nH]cn1)C(=O)N1CCC[C@H]1C(=O)NC(C)(C)C(=O)O` showed an Activity in assay [1] of 0%.

With `CC[C@H](C)[C@@H](C(=O)N[C@@H](Cc1c[nH]cn1)C(=O)N1CCC[C@H]1C(=O)N[C@@H](Cc1ccccc1)C(=O)O)N(C)C(=O)[C@H](Cc1ccc(O)cc1)NC(=O)[C@@H](NC(=O)[C@H](CCCN=C(N)N)NC(=O)CNC)C(C)C`, the Activity in assay [1] amounted to 20%.

`CC[C@H](C)[C@H](NC(=O)[C@@H]1CCCN1C(=O)[C@H](Cc1c[nH]cn1)NC(=O)[C@@H](NC(=O)[C@H](Cc1ccc(O)cc1)NC(=O)[C@@H](NC(=O)[C@H](CCCN=C(N)N)NC(=O)CNC)C(C)C)[C@@H](C)CC)C(=O)O`: the Activity in assay [1] came out at 0%. Further, in assay [2], the ID50 (ng min-1 rat-1) is 10.

As for `CC[C@H](C)[C@H](NC(=O)[C@@H]1CCCN1C(=O)[C@H](Cc1c[nH]cn1)NC(=O)[C@@H]1N(C(=O)[C@H](Cc2ccc(O)cc2)NC(=O)[C@@H](NC(=O)[C@H](CCCN=C(N)N)NC(=O)CNC)C(C)C)CSC1(C)C)C(=O)O`, the Activity in assay [1] was found to be 0%. The compound also came in with an ID50 (ng min-1 rat-1) in assay [2] of 25.

`CC[C@H](C)[C@H](NC(=O)[C@@H]1N(C(=O)[C@H](Cc2c[nH]cn2)NC(=O)[C@@H](NC(=O)[C@H](Cc2ccc(O)cc2)NC(=O)[C@@H](NC(=O)[C@H](CCCN=C(N)N)NC(=O)CNC)C(C)C)[C@@H](C)CC)CSC1(C)C)C(=O)O` showed an Activity in assay [1] of 4%. Further, the ID50 (ng min-1 rat-1) in assay [2] stood at 250.

In turn, `CC[C@H](C)[C@H](NC(=O)[C@H](Cc1ccc(O)cc1)NC(=O)[C@H](C)N(C)C(=O)[C@H](CCCN=C(N)N)NC(=O)CNC)C(=O)N[C@@H](Cc1c[nH]cn1)C(=O)N1CCC[C@H]1C(=O)N[C@@H](Cc1ccccc1)C(=O)O` yielded an Activity in assay [1] of 120%.

In assay [1], `CC[C@H](C)[C@H](NC(=O)[C@H]1CSCN1C(=O)[C@H](Cc1c[nH]cn1)NC(=O)[C@@H](NC(=O)[C@H](Cc1ccc(O)cc1)NC(=O)[C@@H](NC(=O)[C@H](CCCN=C(N)N)NC(=O)CNC)C(C)C)[C@@H](C)CC)C(=O)O` gave an Activity of 0%.

In assay [1], `CNCC(=O)N[C@@H](CCCN=C(N)N)C(=O)N[C@H](C(=O)N[C@@H](Cc1ccc(O)cc1)C(=O)N1CSC(C)(C)[C@@H]1C(=O)N[C@@H](Cc1c[nH]cn1)C(=O)N1CCC[C@H]1C(=O)N[C@H](Cc1ccccc1)C(=O)O)C(C)C` gave an Activity of 0%. The compound further came in with an ID50 (ng min-1 rat-1) in assay [2] of 1000.

In turn, `CC[C@H](C)[C@H](NC(=O)[C@H](Cc1ccc(O)cc1)NC(=O)[C@H](C)NC(=O)[C@H](CCCN=C(N)N)NC(=O)CNC)C(=O)N[C@@H](Cc1c[nH]cn1)C(=O)N1CCC[C@H]1C(=O)N[C@@H](Cc1ccccc1)C(=O)O` (H-[Sar]RAYIHPF-OH) returned an Activity in assay [1] of 38%.

For the compound `CC[C@H](C)[C@H](NC(=O)[C@@H]1CCCN1C(=O)[C@H](Cc1c[nH]cn1)NC(=O)[C@@H](NC(=O)[C@H](Cc1ccc(O)cc1)NC(=O)[C@@H]1CCCN1C(=O)[C@H](CCCN=C(N)N)NC(=O)CNC)[C@@H](C)CC)C(=O)O` (H-[Sar]RPYIHPI-OH), in assay [1], the Activity was 1.5%. At Angiotensin II receptor, this compound showed a pA2 of 7.17.

In assay [1], `CC[C@H](C)[C@H](NC(=O)[C@@H]1CCCN1C(=O)[C@H](Cc1c[nH]cn1)NC(=O)[C@H](C)NC(=O)[C@H](Cc1ccc(O)cc1)NC(=O)[C@@H](NC(=O)[C@H](CCCN=C(N)N)NC(=O)CNC)C(C)C)C(=O)O` (H-[Sar]RVYAHPI-OH) displayed an Activity of 0%. On Angiotensin II receptor, this compound had a pA2 of 7.5. Also, the ID50 (ng min-1 rat-1) in assay [2] is 50.

Take `CC[C@H](C)[C@H](NC(=O)C(C)(C)NC(=O)[C@H](Cc1c[nH]cn1)NC(=O)[C@@H](NC(=O)[C@H](Cc1ccc(O)cc1)NC(=O)[C@@H](NC(=O)[C@H](CCCN=C(N)N)NC(=O)CNC)C(C)C)[C@@H](C)CC)C(=O)O` (H-[Sar]RVYIH[Aib]I-OH): the Activity in assay [1] stood at 0%. The pA2 at Angiotensin II receptor was 8. In addition, the ID50 (ng min-1 rat-1) in assay [2] was found to be 60.

`CC[C@H](C)[C@H](NC(=O)[C@H]1C[S+]([O-])CN1C(=O)[C@H](Cc1c[nH]cn1)NC(=O)[C@@H](NC(=O)[C@H](Cc1ccc(O)cc1)NC(=O)[C@@H](NC(=O)[C@H](CCCN=C(N)N)NC(=O)CNC)C(C)C)[C@@H](C)CC)C(=O)O` (some centres undefined) (H-[Sar]RVYIH[X2]I-OH) registered a pA2 on Angiotensin II receptor of 6.7.

Consider `CNCC(=O)N[C@@H](CCCN=C(N)N)C(=O)N[C@H](C(=O)N[C@@H](Cc1ccc(O)cc1)C(=O)NC1(C(=O)N[C@@H](Cc2c[nH]cn2)C(=O)N2CCC[C@H]2C(=O)N[C@@H](Cc2ccccc2)C(=O)O)CCCC1)C(C)C` (H-[Sar]RVY[Ac5c]HPF-OH), for which the Activity in assay [1] stood at 70%.

The compound `CC[C@H](C)[C@H](NC(=O)[C@@H]1CCCN1C(=O)[C@H](Cc1c[nH]cn1)NC(=O)[C@@H](NC(=O)[C@H](Cc1ccc(O)cc1)NC(=O)[C@@H](NC(=O)[C@H](CCCN=C(N)N)NC(=O)CNC)C(C)C)C(C)(C)SC)C(=O)O` (H-[Sar]RVY[Pen](Me)HPI-OH) yielded a pA2 on Angiotensin II receptor of 9.

For the compound `CNCC(=O)N[C@@H](CCCN=C(N)N)C(=O)N(C)[C@@H](C)C(=O)N[C@@H](Cc1ccc(O)cc1)C(=O)N1CSC(C)(C)[C@H]1C(=O)N[C@@H](Cc1c[nH]cn1)C(=O)N1CCC[C@H]1C(=O)NC(C)(C)C(=O)O` (H-[Sar]R[NMeA]Y[Thz(5,5-Me2)]HP[Aib]-OH), the pA2 at Angiotensin II receptor was less than 6.

For orientation: pA2 means a measure of antagonist potency on a negative log scale.

Values taken from ChEMBL document CHEMBL1125769 (J Med Chem, 1991).
